Experimental data published in ChEMBL document CHEMBL1131001, “Syntheses and anticholinesterase activities of (3aS)-N1, N8-bisnorphenserine, (3aS)-N1,N8-bisnorphysostigmine, their antipodal isomers, and other potential metabolites of phenserine” (J Med Chem, 1998).

Tests used:
Acetylcholinesterase [1] = biological target: T1, Acetylcholinesterase (Homo sapiens, UniProt P22303); assay: Anticholinesterase activity against erythrocyte acetylcholinesterase (AChE) in humans.
Method in brief: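 Human red blood cells, freshly collected, were washed five times in isotonic saline, lysed in 0.1 M Na3PO4 pH 7.4 with 0.5% Triton-X, and diluted 1:200. Compounds in half-log dilutions from 0.3 nM were preincubated with enzyme for 30 min at room temperature in pH 8.0 phosphate.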

Cholinesterase [2] = biological target: T2, Cholinesterase (Homo sapiens, UniProt P06276); assay: Anticholinesterase activity against plasma Butyrylcholinesterase (BChE) in humans.; assay type: cell-free
T2 sequence (P06276 whole entry): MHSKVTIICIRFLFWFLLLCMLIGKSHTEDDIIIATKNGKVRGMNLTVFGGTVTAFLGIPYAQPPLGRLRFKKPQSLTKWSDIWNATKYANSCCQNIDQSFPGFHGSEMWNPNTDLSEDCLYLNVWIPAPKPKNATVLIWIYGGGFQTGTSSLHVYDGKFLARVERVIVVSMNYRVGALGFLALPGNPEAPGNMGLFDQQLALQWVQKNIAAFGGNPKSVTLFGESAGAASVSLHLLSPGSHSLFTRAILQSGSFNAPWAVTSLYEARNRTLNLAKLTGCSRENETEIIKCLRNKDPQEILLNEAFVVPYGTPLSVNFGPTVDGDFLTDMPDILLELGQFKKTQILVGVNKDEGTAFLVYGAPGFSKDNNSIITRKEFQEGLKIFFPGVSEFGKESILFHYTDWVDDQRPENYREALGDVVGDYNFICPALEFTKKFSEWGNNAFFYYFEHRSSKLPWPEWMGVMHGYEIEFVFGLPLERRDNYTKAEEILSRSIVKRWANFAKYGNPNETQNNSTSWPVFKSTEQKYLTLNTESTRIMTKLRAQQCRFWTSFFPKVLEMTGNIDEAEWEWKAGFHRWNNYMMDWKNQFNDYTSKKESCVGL

Cholinesterase [3] = biological target: T2, Cholinesterase; assay: Anticholinesterase activity against plasma Butyrylcholinesterase (BChE) in humans.(no detectable activity at 3*10e-5 M); assay type: cell-free
Acetylcholinesterase [4] = biological target: T1, Acetylcholinesterase; assay: Anticholinesterase activity against erythrocyte acetylcholinesterase (AChE) in humans.(no detectable activity at 3*10e-5 M)

T1 sequence (P22303 whole entry): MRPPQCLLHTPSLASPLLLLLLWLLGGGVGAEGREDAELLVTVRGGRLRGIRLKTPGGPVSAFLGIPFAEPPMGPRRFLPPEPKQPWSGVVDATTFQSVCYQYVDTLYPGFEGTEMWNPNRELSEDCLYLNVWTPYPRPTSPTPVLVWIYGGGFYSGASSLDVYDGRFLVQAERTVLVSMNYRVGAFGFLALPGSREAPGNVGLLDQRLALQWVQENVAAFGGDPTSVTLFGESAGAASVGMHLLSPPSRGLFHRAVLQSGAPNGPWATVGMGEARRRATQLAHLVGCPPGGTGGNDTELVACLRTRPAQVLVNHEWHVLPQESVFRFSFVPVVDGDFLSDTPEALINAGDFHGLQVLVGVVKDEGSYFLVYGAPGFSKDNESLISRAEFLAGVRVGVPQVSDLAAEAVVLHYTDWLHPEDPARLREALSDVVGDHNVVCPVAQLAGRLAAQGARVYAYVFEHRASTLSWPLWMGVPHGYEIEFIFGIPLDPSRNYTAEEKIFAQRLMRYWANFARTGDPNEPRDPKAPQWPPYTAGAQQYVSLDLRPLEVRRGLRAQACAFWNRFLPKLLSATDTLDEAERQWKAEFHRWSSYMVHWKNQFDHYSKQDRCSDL

Structure (SMILES) | IC50 (Acetylcholinesterase [1]) | IC50 (Cholinesterase [2]) | IC50 (Cholinesterase [3]) | IC50 (Acetylcholinesterase [4])
CNC(=O)Oc1ccc2c(c1)[C@]1(C)CCNC1N2 (stereo not given in full) | 10.9 nM | 2.4 nM |  | 
C[C@@]12CCNC1Nc1ccc(OC(=O)Nc3ccccc3)cc12 (stereo not given in full) |  | 897 nM |  | 
CNC(=O)Oc1ccc2c(c1)[C@@]1(C)CCN(Cc3ccccc3)C1N2Cc1ccccc1 (stereo not given in full) | 3560 nM | 776 nM |  | 
C[C@@]12CCN(Cc3ccccc3)C1N(Cc1ccccc1)c1ccc(OC(=O)Nc3ccccc3)cc12 (single isomer, unassigned; (-)) | 41100 nM | 513 nM |  | 
C[C@]12CCN(Cc3ccccc3)C1N(Cc1ccccc1)c1ccc(OC(=O)Nc3ccccc3)cc12 (stereo not given in full) |  |  | No detectable activity | No detectable activity
CN1c2ccc(OC(=O)Nc3ccccc3)cc2[C@]2(C)CCNC12 (stereo not given in full) |  | 612 nM |  | 
CNC(=O)Oc1ccc2c(c1)[C@@]1(C)CCNC1N2 (stereo not given in full) | 1490 nM | 237 nM |  | 
C[C@]12CCNC1Nc1ccc(OC(=O)Nc3ccccc3)cc12 (stereo not given in full) | 231 nM | 952 nM |  | 
CN1CC[C@@]2(C)C3=CC(=O)C(=O)C=C3N(C)C12 (stereo not given in full) |  |  | No detectable activity | No detectable activity
CNC(=O)Oc1ccc2c(c1)[C@]1(C)CCN(Cc3ccccc3)C1N2Cc1ccccc1 (stereo not given in full) | 1090 nM | 8.1 nM |  | 
CN1CC[C@@]2(C)c3cc(O)ccc3N(C)[C@@H]12 |  |  | No detectable activity | No detectable activity
